Experimental data reported in ChEMBL document CHEMBL1122281, “Synthesis and antifilarial activity of N-[4-[[4-alkoxy-3-[(dialkylamino)methyl]phenyl]amino]- 2-pyrimidinyl]-N'-phenylguanidines” (J Med Chem, 1983).

Tests used:
Litomosoides carinii [1] = assay: Antifilarial activity against Litomosoides carinii infections in the Jird at dose 25 mg/kg administered orally; type: functional; conditions: route oral
Procedure, shortened: (§1)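 L. carinii-infected jirds were dosed. Survivors were killed 55–70 days after the first dose, and the pleural and peritoneal cavities were searched for adult worms. Live worms at autopsy were scored as a percentage relative to sham-dosed controls. Adult worm reduction above 60% was the activity criterion.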

Litomosoides carinii [2] = assay: Antifilarial activity against Litomosoides carinii infections in the Jird at dose 100 mg/kg administered subcutaneously; type: functional; conditions: route subcutaneous; procedure, shortened: as §1
[3] = Antifilarial activity against Litomosoides carinii infections in the Jird at dose 100 mg/kg administered subcutaneously; two or more animals died prematurely considered to be drug toxicity.; type: organism-based, Meriones unguiculatus; design: dose 100 mg/kg, route subcutaneous; conditions: gerbil, in vivo, sc
Procedure, shortened: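 Jirds infected with Litomosoides carinii. Surviving animals killed 55–70 days after first drug dose; pleural and peritoneal cavities searched for adult worms. Live worm count at autopsy scored as percentage relative to sham-dosed controls. Activity criterion: adult worm reduction exceeding 60%.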

Litomosoides carinii [4] = assay: Antifilarial activity against Litomosoides carinii infections in the Jird at dose 100 mg/kg administered orally; type: functional; conditions: route oral; procedure, shortened: as §1
Litomosoides carinii [5] = assay: Antifilarial activity against Litomosoides carinii infections in the Jird at dose 3 mg/kg administered orally; type: functional; conditions: route oral; procedure, shortened: as §1

| SMILES | Reduction of live worms (Litomosoides carinii [1]) | Reduction of live worms (Litomosoides carinii [2]) | Animals dead [3] | Reduction of live worms (Litomosoides carinii [4]) | Reduction of live worms (Litomosoides carinii [5]) |
| --- | --- | --- | --- | --- | --- |
| CCN(CC)Cc1cc(Nc2cc(C(F)(F)F)nc(/N=C(\N)Nc3ccc(Oc4ccccc4)cc3)n2)ccc1OC | 27% | 0% | > 2 | – | – |
| CCN(CC)Cc1cc(Nc2cc(-c3ccccc3)nc(/N=C(\N)Nc3ccc(Cl)c(Cl)c3)n2)ccc1O | – | 53% | – | 47% | – |
| CCN(CC)Cc1cc(Nc2cc(C(F)(F)F)nc(/N=C(\N)Nc3ccc(Cl)cc3)n2)cc(-c2ccccc2)c1O | – | 35% | – | 88% | – |
| CCN(CC)Cc1cc(Nc2cc(C(F)(F)F)nc(/N=C(\N)Nc3ccc(C(F)(F)F)cc3)n2)ccc1OC | 100% | 100% | – | 100% | 73% |
| CCOC(=O)N1CCN(Cc2cc(Nc3cc(C(F)(F)F)nc(/N=C(\N)Nc4ccc(Cl)c(Cl)c4)n3)ccc2O)CC1 | – | 31% | – | – | – |
| CCN(CC)Cc1cc(Nc2cc(C(F)(F)F)nc(/N=C(\N)Nc3ccc(C(F)(F)F)cc3)n2)ccc1OCc1ccccc1 | 100% | 100% | – | 100% | 0% |
| CCNCc1cc(Nc2cc(C(F)(F)F)nc(/N=C(\N)Nc3ccc(C(=O)c4ccccc4)cc3)n2)ccc1OC | – | 0% | – | – | – |
| COc1ccc(Nc2cc(C(F)(F)F)nc(/N=C(\N)Nc3ccccc3)n2)cc1CN1CCN(C)CC1 | 95% | – | – | 100% | 5% |
| CN(C)Cc1cc(Nc2cc(C(F)(F)F)nc(/N=C(\N)Nc3ccc(C(=O)c4ccccc4)cc3)n2)ccc1O | 32% | 100% | – | – | -22% |
| CC(C)CNCc1cc(Nc2cc(C(F)(F)F)nc(/N=C(\N)Nc3ccc(Cl)c(Cl)c3)n2)ccc1O | 100% | – | – | 100% | 35% |
| N/C(=N\c1ccc(Cl)c(Cl)c1)Nc1nc(Nc2ccc(O)c(CNCC3CCCCC3)c2)cc(C(F)(F)F)n1 | – | 4% | – | – | – |
| CN1CCN(Cc2cc(Nc3cc(C(F)(F)F)nc(/N=C(\N)Nc4ccc(Oc5ccccc5)cc4)n3)ccc2O)CC1 | – | 8% | – | – | – |
| CCN(CC)Cc1cc(Nc2nc(/N=C(\N)Nc3ccc(Cl)c(Cl)c3)nc3c2CCCC3)ccc1O | – | 0% | – | – | – |
| CCOc1ccc(Nc2cc(C(F)(F)F)nc(/N=C(\N)Nc3ccc(Cl)c(Cl)c3)n2)cc1CN(CC)CC | 100% | – | – | 100% | 21% |
| CCOc1ccc(Nc2cc(-c3ccccc3)nc(/N=C(\N)Nc3ccc(Cl)c(Cl)c3)n2)cc1CN(CC)CC | 78% | – | > 2 | – | 15% |
| CCNCc1cc(Nc2cc(C(F)(F)F)nc(/N=C(\N)Nc3ccc(C(F)(F)F)cc3)n2)ccc1OC | 100% | 100% | – | 100% | 30% |
| CN1CCN(Cc2cc(Nc3cc(C(F)(F)F)nc(/N=C(\N)Nc4ccc(C(=O)c5ccccc5)cc4)n3)ccc2O)CC1 | – | 8% | – | – | – |

| SMILES | Reduction of live worms (Litomosoides carinii [1]) | Reduction of live worms (Litomosoides carinii [2]) | Animals dead [3] | Reduction of live worms (Litomosoides carinii [4]) | Reduction of live worms (Litomosoides carinii [5]) |
| --- | --- | --- | --- | --- | --- |
| CCNCc1cc(Nc2cc(C(F)(F)F)nc(/N=C(\N)Nc3ccc(Oc4ccccc4)cc3)n2)ccc1OC | – | 0% | – | – | – |
| CCN(CC)Cc1cc(Nc2cc(C(F)(F)F)nc(/N=C(\N)Nc3ccc(OC)cc3)n2)ccc1OC | 100% | 100% | – | – | 0% |
| CCN(CC)Cc1cc(Nc2cc(C(F)(F)F)nc(/N=C(\N)Nc3ccc(Oc4ccccc4)cc3)n2)ccc1O | – | 3% | – | 9% | – |
| CCN(CC)Cc1cc(Nc2cc(C(F)(F)F)nc(/N=C(\N)Nc3ccc(Cl)c(Cl)c3)n2)ccc1OC(C)C | 100% | 100% | – | 100% | 11% |
| CCN(CC)Cc1cc(Nc2cc(C(F)(F)F)nc(/N=C(\N)Nc3ccc(Cl)c(Cl)c3)n2)ccc1OCc1ccccc1 | 100% | – | – | 100% | 52% |
| CCN(CC)Cc1cc(Nc2cc(C(F)(F)F)nc(/N=C(\N)Nc3ccc(OC)cc3)n2)ccc1O | 100% | 95% | – | 95% | 2% |
| CCN(CC)Cc1cccc(Nc2cc(C(F)(F)F)nc(/N=C(\N)Nc3ccc(Cl)c(Cl)c3)n2)c1 | 100% | – | – | 100% | 83% |
| CCN(CC)Cc1cc(Nc2cc(C(F)(F)F)nc(/N=C(\N)Nc3ccc(C(=O)c4ccccc4)cc3)n2)ccc1O | – | 6% | – | 6% | – |
| CCN(CC)Cc1cc(Nc2cc(C(F)(F)F)nc(/N=C(\N)Nc3ccc(C(=O)c4ccccc4)cc3)n2)ccc1OCc1ccccc1 | – | 0% | – | 27% | – |
| CN(C)Cc1cc(Nc2cc(C(F)(F)F)nc(/N=C(\N)Nc3ccc(C(F)(F)F)cc3)n2)ccc1O | 100% | – | > 2 | – | 54% |
| CCNCc1cc(Nc2cc(C(F)(F)F)nc(/N=C(\N)Nc3ccccc3)n2)ccc1OC | 33% | 96% | – | – | – |
| CCN(CC)Cc1cc(Nc2cc(C(F)(F)F)nc(/N=C(\N)Nc3ccc(C(=O)c4ccccc4)cc3)n2)ccc1OC | – | 19% | – | 16% | – |
| CN(C)Cc1cc(Nc2cc(C(F)(F)F)nc(/N=C(\N)Nc3ccc(Oc4ccccc4)cc3)n2)ccc1O | – | 12% | – | – | – |
| N/C(=N\c1ccc(Cl)c(Cl)c1)Nc1nc(Nc2ccc(O)c(CN3CCCC3)c2)cc(C(F)(F)F)n1 | 100% | – | – | 100% | 59% |
| CCN(CC)Cc1cc(Nc2cc(C(F)(F)F)nc(/N=C(\N)Nc3ccc(Oc4ccccc4)cc3)n2)ccc1OCc1ccccc1 | – | 0% | – | 22% | – |
| CCNCc1cc(Nc2cc(-c3ccccc3)nc(/N=C(\N)Nc3ccc(Cl)c(Cl)c3)n2)ccc1OC | – | 0% | – | – | – |
